Calls of active or inactive are those of the source. No cut-off for these calls is given here.

Series [1] has as its target T1, Inhibitor of nuclear factor kappa-B kinase subunit alpha (Homo sapiens) (UniProt O15111).
T1 sequence (whole entry): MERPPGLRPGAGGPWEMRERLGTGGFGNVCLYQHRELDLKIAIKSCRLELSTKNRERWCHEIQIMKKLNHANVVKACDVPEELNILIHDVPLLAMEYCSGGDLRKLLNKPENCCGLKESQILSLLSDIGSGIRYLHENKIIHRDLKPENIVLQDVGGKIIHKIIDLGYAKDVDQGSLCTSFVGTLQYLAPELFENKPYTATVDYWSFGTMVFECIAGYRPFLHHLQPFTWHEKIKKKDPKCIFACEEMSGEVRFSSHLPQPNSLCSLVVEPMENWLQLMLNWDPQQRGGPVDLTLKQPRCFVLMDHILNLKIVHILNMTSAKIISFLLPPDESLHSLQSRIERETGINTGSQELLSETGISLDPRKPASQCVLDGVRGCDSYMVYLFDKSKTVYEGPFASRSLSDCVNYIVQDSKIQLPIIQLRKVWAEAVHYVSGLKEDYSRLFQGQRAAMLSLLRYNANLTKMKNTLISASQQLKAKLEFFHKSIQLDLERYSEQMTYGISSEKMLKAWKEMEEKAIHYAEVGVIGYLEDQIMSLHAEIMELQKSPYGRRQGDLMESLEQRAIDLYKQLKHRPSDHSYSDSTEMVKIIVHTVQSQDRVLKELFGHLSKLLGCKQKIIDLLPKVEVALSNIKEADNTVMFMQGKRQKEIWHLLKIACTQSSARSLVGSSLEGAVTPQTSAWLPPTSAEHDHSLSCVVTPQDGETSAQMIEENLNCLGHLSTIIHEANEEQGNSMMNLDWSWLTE
Briefly: Inhibition of human IKKalpha using LDDRHDSGLDSMKDEEY as substrate at 100 uM after 40 mins in presence of [gamma-33P-ATP] by scintillation counting analysis. The essentials: (§1)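 Radiometric [γ-33P]ATP assay (specific activity approx. 500 cpm/pmol) run by an outsourced service. Compound was added first from a 50x stock in DMSO, giving 2% DMSO final. Positive controls contained DMSO only; blanks used a reference inhibitor to set 0% activity. Reactions were started with MgATP mix, run 40 min at room temperature, and stopped with 3% phosphoric acid. They were spotted on P30 filtermat, washed in 75 mM phosphoric acid and methanol, and scintillation counted.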

Series [2] addresses Mitogen-activated protein kinase 1 (Homo sapiens) (UniProt P28482). In words: Inhibition of human MAPK1 at 100 uM after 40 mins in presence of [gamma-33P-ATP] by scintillation counting analysis. The method, boiled down:
as §1

The target in series [3] is T2, Protein kinase C zeta type (Homo sapiens) (UniProt Q05513).
T2 sequence (whole entry): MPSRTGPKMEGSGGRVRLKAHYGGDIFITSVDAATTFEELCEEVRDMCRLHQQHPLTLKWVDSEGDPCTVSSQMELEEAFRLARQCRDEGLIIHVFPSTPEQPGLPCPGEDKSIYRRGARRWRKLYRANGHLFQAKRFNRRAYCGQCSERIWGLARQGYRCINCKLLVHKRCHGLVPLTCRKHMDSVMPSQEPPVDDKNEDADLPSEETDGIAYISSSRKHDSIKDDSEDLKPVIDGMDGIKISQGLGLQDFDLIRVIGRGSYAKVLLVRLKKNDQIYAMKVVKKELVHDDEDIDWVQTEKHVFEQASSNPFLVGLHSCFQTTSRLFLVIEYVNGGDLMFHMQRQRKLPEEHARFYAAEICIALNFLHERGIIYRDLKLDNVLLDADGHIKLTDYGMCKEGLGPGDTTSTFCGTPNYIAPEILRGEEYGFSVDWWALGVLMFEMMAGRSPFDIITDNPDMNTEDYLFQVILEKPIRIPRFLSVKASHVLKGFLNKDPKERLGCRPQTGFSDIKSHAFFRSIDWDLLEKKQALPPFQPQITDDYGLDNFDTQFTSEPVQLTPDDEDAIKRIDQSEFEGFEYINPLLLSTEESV
In words: Inhibition of human PKCzeta using ERMRPRKRQGSVRRRV as substrate at 100 uM after 40 mins in presence of [gamma-33P-ATP] by scintillation counting analysis. The method, boiled down:
as §1

For the next series, the system named is HEK293. In words: Cytotoxicity in HEK293T cells expressing pGL4.32[luc2p/NF-kBRE/Hygro] by MTT assay. It counts as cell-based. As to conditions: human. The method, boiled down: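 HEK293T cells were co-transfected with pGL4.32 and pGL4.74, re-seeded in 96-well plates, and treated with or without compound for 30 min. They were then stimulated with 10 ng/ml TNFα for 6-8 h, as in the reporter assay. MTT (20 µl of 5 mg/ml in PBS) was added for 4 h at 37 °C. Formazan was dissolved in DMSO and read at 490 nm. Values are mean±SD of at least triplicate measurements.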
(Tetrazolium assays rely on reduction of a dye to a coloured formazan, in cell work by metabolically active cells.)

The target in series [4] is T3, Inhibitor of nuclear factor kappa-B kinase subunit beta (Homo sapiens) (UniProt O14920).
T3 sequence (whole entry): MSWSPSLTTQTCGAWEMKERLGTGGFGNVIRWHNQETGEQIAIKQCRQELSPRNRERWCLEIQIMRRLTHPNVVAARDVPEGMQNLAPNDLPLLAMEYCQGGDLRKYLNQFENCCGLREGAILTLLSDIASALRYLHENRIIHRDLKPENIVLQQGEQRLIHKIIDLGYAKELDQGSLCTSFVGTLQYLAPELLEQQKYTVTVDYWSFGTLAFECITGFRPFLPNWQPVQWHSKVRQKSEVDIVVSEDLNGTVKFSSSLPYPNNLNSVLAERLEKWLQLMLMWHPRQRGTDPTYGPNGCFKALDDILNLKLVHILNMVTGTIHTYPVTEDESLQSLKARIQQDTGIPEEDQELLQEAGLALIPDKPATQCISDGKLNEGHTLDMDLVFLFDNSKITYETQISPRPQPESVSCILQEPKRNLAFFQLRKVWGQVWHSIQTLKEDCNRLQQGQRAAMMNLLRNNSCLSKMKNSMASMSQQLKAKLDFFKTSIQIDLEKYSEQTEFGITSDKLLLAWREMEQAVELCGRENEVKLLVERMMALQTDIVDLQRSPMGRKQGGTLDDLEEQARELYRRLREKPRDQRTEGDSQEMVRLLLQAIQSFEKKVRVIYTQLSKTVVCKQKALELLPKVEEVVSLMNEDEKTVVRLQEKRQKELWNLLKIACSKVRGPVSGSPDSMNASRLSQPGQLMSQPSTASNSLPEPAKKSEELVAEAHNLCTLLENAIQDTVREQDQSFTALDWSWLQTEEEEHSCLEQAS
Briefly: Inhibition of TNFalpha-stimulated IKKbeta phosphorylation at Ser177/181 residues in human HeLa cells up to 200 uM preincubated for 30 mins followed by TNFalpha stimulation and measured after 10 mins by Western blot analysis. Background: A western blot detects proteins with antibodies after separation by electrophoresis.

Sequence of Mitogen-activated protein kinase 1 (Homo sapiens) (P28482 whole entry): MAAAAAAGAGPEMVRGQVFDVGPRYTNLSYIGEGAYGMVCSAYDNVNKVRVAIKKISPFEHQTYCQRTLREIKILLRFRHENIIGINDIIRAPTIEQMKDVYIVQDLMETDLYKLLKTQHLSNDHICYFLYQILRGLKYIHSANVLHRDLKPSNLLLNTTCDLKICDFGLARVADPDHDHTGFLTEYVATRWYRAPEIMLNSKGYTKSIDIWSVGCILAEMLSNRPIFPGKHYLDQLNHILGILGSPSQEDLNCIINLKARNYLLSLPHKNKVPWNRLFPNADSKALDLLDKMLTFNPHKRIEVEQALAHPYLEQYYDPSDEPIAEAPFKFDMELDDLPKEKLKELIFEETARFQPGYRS

As for `CCOc1c(S(=O)(=O)NC2CC(C)(C)NC(C)(C)C2)ccc(Cl)c1Cl`, the inhibition entry in series [1], in series [2] and in series [3] was “inactive” in each case. In addition, the Activity entry in the series on HEK293 is on record as “Non-Toxic”. Also, in series [4], the inhibition result was “Active”.

The values are drawn from ChEMBL document CHEMBL4257486, “A novel allosteric inhibitor that prevents IKKβ activation” (Medchemcomm, 2018).
